Data set [1] concerns Mus musculus. The experiment in a line: Biodistribution in tumor of C57BL/6J mouse bearing mouse B16F0 cells at 0.37 to 1.85 MBq, iv after 3 hrs by gamma counting method. Type of data set: ADME, organism-based. The settings on record: in vivo. Put shortly:
(§1)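 Female C57BL/6J mice (5−6 weeks), s.c. inoculated on left flank with 3 × 10^5 B16F0 cells in Ca2+/Mg2+-free PBS, used 11 days later (tumors 2−12 mm). Radiotracer given via tail vein in 100 μL (~0.37 MBq for 1−24 h, 1.85 MBq for 48 h). Organs dissected, weighed, γ-counted, decay corrected. Expressed as % ID/g against injected-dose dilutions. Mean ± SEM, n = 5.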

For data set [2], the system named is Mus musculus. The experiment in a line: Biodistribution in tumor of C57BL/6J mouse bearing mouse B16F0 cells at 0.37 to 1.85 MBq, iv after 16 hrs by gamma counting method. Type of data set: ADME, organism-based. The settings on record: in vivo. Put shortly: as §1
In another data set the test system is Spleen. The experiment in a line: Biodistribution in spleen of C57BL/6J mouse bearing mouse B16F0 cells at 0.37 to 1.85 MBq, iv after 24 hrs by gamma counting method. Type of data set: ADME, organism-based. The settings on record: in vivo. In outline: as §1
Data set [3] can be described thus: Ratio of AUC in tumor to bone of C57BL/6J mouse bearing mouse B16F0 cells at 0.37 to 1.85 MBq, iv by gamma counting method. Type of data set: ADME, organism-based. The settings on record: in vivo. In outline: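 Biodistribution in B16F0-bearing C57BL/6J mice given i.v. tail-vein tracer (~0.37 MBq for 1–24 h, 1.85 MBq for 48 h). Sacrifice at 1, 3, 6, 16, 24 and 48 h, then organs dissected, weighed and γ-counted as decay-corrected % ID/g. Tumor AUC divided by each organ AUC; mean of ratios ± SEM, n = 5.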

Data set [4] can be described thus: Stability in eyes of C57BL/6J mouse bearing mouse B16F0 cells assessed as intact parent compound level at 0.37 to 1.85 MBq, iv after 3 hrs by radio-HPLC and radio-TLC method. Type of data set: ADME, organism-based, Eye. The settings on record: in the assay text read “20 MBq” for “0.37 to 1.85 MBq”, read-out: Stability. In outline:
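Tumor-bearing C57BL/6J mice were sampled 3 and 24 h after i.v. tracer. Tissue was sonicated in CH3CN/water (3:2) with cold iodo standard and KI, then centrifuged. Urine was diluted and spiked; plasma was spiked, with CH3CN precipitation for TLC. Intact fraction came from silica radio-TLC (spot matching standard Rf) and radio-HPLC with precolumn/C18 column switching.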

Experimental findings from ChEMBL document CHEMBL3588831, “Synthesis and in Vivo Evaluation of [123I]Melanin-Targeted Agents” (J Med Chem, 2015) are described below.

Molecules are shown by their SMILES.

For `O=C(CN1Cc2ccccc2C1=O)N1C[C@H]2CN(Cc3ccc([123I])cc3)C[C@H]2C1`, the Drug uptake was found to be 10.8 % ID/g with Mus musculus [1], 11.6 % ID/g in the data set with Mus musculus [2] and 0.05 % ID/g with Spleen. The Ratio in data set [3] came out at 25. The remaining at 3 h in data set [4] turned out to be 90%.

Consider `O=C(c1ccc2c(n1)NCCC2)N1CCN(Cc2ccc([123I])cc2)CC1`, for which the Drug uptake stood at 32.1 % ID/g in the data set on Mus musculus [1], 20.4 % ID/g with Mus musculus [2] and 0.2 % ID/g with Spleen. Besides, the Ratio in data set [3] came out at 65.5. In addition, in data set [4], the remaining at 3 h is 60%.

In the case of `O=C(c1ccc2cccnc2n1)N1CCN(Cc2ccc([123I])cc2)CC1`, the Drug uptake is given as 20 % ID/g with Mus musculus [1], 18.4 % ID/g in the data set on Mus musculus [2] and 0.5 % ID/g in the data set with Spleen. Moreover, the Ratio in data set [3] turned out to be 44. Besides, in data set [4], the remaining at 3 h was 60%.

On to `O=C(CN1Cc2ccccc2C1=O)NC1CCN(Cc2ccc([123I])cc2)CC1`, for which the Drug uptake with Mus musculus [1] came out at 11.6 % ID/g; with Mus musculus [2], 18.1 % ID/g; with Spleen, 1.2 % ID/g. In addition, the Ratio in data set [3] is given as 65.8. Also, in data set [4], the remaining at 3 h turned out to be 90%.
